The record followed here is ChEMBL document CHEMBL1141156, “Mapping antimalarial pharmacophores as a useful tool for the rapid discovery of drugs effective in vivo: design, construction, characterization, and pharmacology of metaquine” (2005).

Experiment [1] in a line: Binding constant dissolved in DMSO against hematin receptor at pH 7.4 (HEPES Buffer) upon incubation at 30 degree C. The method, boiled down:
(§1)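 Hemin from 1.2 mM DMSO stock diluted to ~12 μM in 40% aqueous DMSO, 0.02 M HEPES, apparent pH 7.4–7.5 (monomeric hematin). Drug serial dilutions mixed with heme in microplate wells, 30 min incubation at the stated temperature, absorbance at 405 nm (Soret). Reference wells without heme subtract drug absorbance. Triplicate readings; log K by nonlinear least-squares fit, 1:1 heme–drug model.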

Experiment [2] can be described thus: Binding constant dissolved in DMSO against hematin receptor at pH 7.4 (HEPES Buffer) upon incubation at 37 degree C. The method, boiled down:
as §1

A short description of experiment [3]: Binding constant dissolved in DMSO against hematin receptor at pH 7.4 (HEPES Buffer) upon incubation at 42 degree C. The method, boiled down: as §1
The nature of experiment [4]: Dose (diphosphate) present in DMSO required to inhibit Plasmodium berghei N/13 infected mice (Mus musculus) administered subcutaneously 3-4 hr after infection on day 1 and then twice daily on days 2 and 3. The format is functional. Particulars: sc, read-out: ID50 (the source's name). In a few lines:
(§2)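 MF1 mice inoculated iv with 2×10^7 P. berghei N/13 parasitized erythrocytes. Drug given sc as five injections over 72 h in olive oil/DMSO (96:4) or saline/DMSO (96:4). Parasitemia read at 72 h on Leishman-stained tail blood smears, 4–8 mice per dose, 2–8 dose levels. ID50 is the dose giving 50% inhibition versus concurrent vehicle-treated mice.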

In experiment [5] the test system is Plasmodium falciparum. The experiment can be described thus: In vitro inhibition of Plasmodium falciparum K1. The format is functional. In a few lines: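 Synchronized, mostly ring-stage P. falciparum K1 at 1.0% parasitemia in RPMI 1640 with 25 mM HEPES pH 7.4 and 32 mM NaHCO3. Drug from DMSO stock, final DMSO ≤0.01%. Culture 24 h at 37 °C under 17% O2/3% CO2/80% N2, then 18–24 h with [3H]hypoxanthine. Incorporation counted by scintillation after filter harvest; IC50 reported.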

Experiment [6] is described as follows: Binding constant dissolved in DMSO against hematin receptor at pH 7.4 (HEPES Buffer) upon incubation at 23 degree C. The method, boiled down:
as §1

Experiment [7] in a line: Dose of the compound (hydrochloride) required to inhibit Plasmodium berghei Plasmodium berghei N/13 parasitemia by 50%. It is filed as functional. Particulars: read-out: ID50 (the source's name). The method, boiled down:
(§3)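 P. berghei-infected MF1 mice (2×10^7 parasitized erythrocytes iv). Drug in Water for Injections BP/DMSO (98:2) at 65 and 199 μM in drinking water, ad libitum; daily volume drunk measured to calculate dose. Parasitemia on Leishman-stained tail smears at 72 h, 4–8 mice per group. ID50 is 50% inhibition versus vehicle-treated mice.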

Experiment [8] in a line: Dose (dihydrochloride) present in DMSO required to inhibit Plasmodium berghei NY infected mice (Mus musculus) administered intraperitoneally. It is filed as functional. Particulars: ip, read-out: ID50 (the source's name). In a few lines: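 MF1 mice infected iv with 2×10^7 P. berghei NY parasitized erythrocytes. Dosing ip, five injections over 72 h, in Water for Injections BP/DMSO (96:4). Parasitemia counted on Leishman-stained tail smears at 72 h, groups of 4–8 mice. ID50 derived from 2–8 dose levels relative to vehicle-treated controls.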

In experiment [9] the test system is Plasmodium berghei. The experiment can be described thus: In vivo 50% inhibition of parasitaemia in Plasmodium berghei infected mice (Mus musculus) by oral dose. Particulars: read-out: ID50 (the source's name). The format is functional. The method, boiled down:
as §3

Experiment [10] can be described thus: Dose present in DMSO required to inhibit Plasmodium berghei N/13 infected mice (Mus musculus) administered subcutaneously 3-4 hr after infection on day 1 and then twice daily on days 2 and 3. The format is functional. Particulars: sc, read-out: ID50 (the source's name). In a few lines: as §2
Experiment [11] is described as follows: Dose (dihydrochloride) present in DMSO required to inhibit Plasmodium berghei N/13 infected mice (Mus musculus) administered subcutaneously. Particulars: sc, read-out: ID50 (the source's name). The format is functional. In a few lines:
as §2

In the case of `CCN(CC)CCCC(C)Nc1ccnc2cc(Cl)ccc12` (stereo not given) [CHLOROQUINE], the Log K in [1] was 5.4; in experiment [2], 5.4; in experiment [3], 5.3. Moreover, the ED50 in experiment [4] is 8.3 µmol/kg. In experiment [5], 230 nM corresponded to half-maximal inhibition (IC50).
For the molecule `Clc1ccc2c(Nc3cccc(Nc4ccnc5cc(Cl)ccc45)c3)ccnc2c1` [METAQUINE], the Log K worked out at 6.1 in experiment [6], 5.4 in [1], 5.1 in experiment [2] and 5.8 in [3]. Moreover, the ED50 in [7] is 2.4 µmol/kg; in experiment [8], 3.2 µmol/kg; in experiment [9], 25 µmol/kg; in [10] it was 1.5 µmol/kg; in experiment [11] it was 2.9 µmol/kg. In [5], this molecule had an IC50 of 170 nM.
